Assay results gathered from unrelated publications.
Compare with care: the assays were run in different laboratories.
Target: MAP kinase-activated protein kinase 2 (MAPKAPK2, Homo sapiens, UniProt P49137)

CCN(CC)c1ccc(C2=NNC(=O)CC2C)cc1[N+](=O)[O-] (stereo not drawn)  remaining activity (enzyme activity; inhibitor; 10 µM): 86%
COc1cc(Nc2cnc(C#N)c(O[C@H](C)CN(C)C)n2)ncc1-c1cnn(C)c1  remaining activity (enzyme activity; inhibitor; radiometric; 10 µM): 104%
COc1cc(/C=C/C(=O)CC(=O)/C=C/c2ccc(O)c(OC)c2)ccc1O  activity vs control (enzyme activity; inhibitor; 1 µM): 90%
CS(=O)(=O)N1CCCC(NC(=O)[C@H](CCC2CCCCC2)NC(=O)c2ccc(CNc3ncnc4c3nnn4-c3ccccc3)cc2)C1 (stereo partly drawn)  remaining binding (cell-free assay; competition with immobilised ligand; 0.1 µM): 100%
Oc1cccc(-c2nc(N3CCOCC3)c3oc4ncccc4c3n2)c1  remaining activity (enzyme activity; inhibitor; 10 µM): 90%
COc1cc2ncnc(Nc3ccc(Oc4ccccc4)cc3C)c2cc1OC  inhibition (enzyme activity; inhibitor; 1 µM): 4%
Nc1cnc(N2CCc3cc(S(=O)(=O)Nc4c(F)cc(Cl)cc4F)cc(N4CCCC4=O)c32)nc1  remaining binding (cell-free assay; competition with immobilised ligand; 1 µM): 100%
FC(F)(F)Oc1cccc(-c2cnc3ccc(-c4ccncc4)nn23)c1  activity vs control (enzyme activity; inhibitor; radiometric; 1 µM): 93%
FC(F)c1nc2ccccc2n1-c1nc(N2CCOCC2)nc(N2CCOCC2)n1  remaining activity (enzyme activity; inhibitor; 10 µM): 91%
Cc1cnc(NC2CCOCC2)nc1-n1cnc(C(=O)NC(CN)c2cc(F)cc(Cl)c2)c1 (stereo not drawn)  remaining activity (enzyme activity; inhibitor; radiometric; 1 µM): 108%
O=C(CSc1nc2nccnc2c(=O)n1CCc1ccccc1)Nc1nccs1  inhibition (enzyme activity; inhibitor; 10 µM): 6%
CSc1nc(C)c(-c2ccnc(Nc3ccc(N4CCOCC4)cc3)c2)[nH]1  inhibition (enzyme activity; inhibitor; 10 µM): -1.9%
CCOc1cc(-c2nncn2C)ccc1Nc1ncc2cc(C)nc(NCC(C)(C)C)c2n1  inhibition (enzyme activity; inhibitor; FRET; 1 µM): 24%
Cc1ccc(NC(=O)c2ccc(C)c(C(F)(F)F)c2)cc1C#Cc1nn(C2CCC(O)CC2)c2ncnc(N)c12 (stereo not drawn)  remaining signal (cell-free assay; 10 µM): 104%
N#CCCc1ccc2c(c1)-c1[nH]c3ccc([N+](=O)[O-])cc3c1CC(=O)N2  remaining signal (cell-free assay; 0.5 µM): 83.4%
Cc1noc([C@H]2C[C@@H](c3ccc(C(F)(F)F)cc3)CN(C(=O)N3CCS(=O)(=O)C3)C2)n1  remaining binding (cell-free assay; competition with immobilised ligand; 1 µM): 97%
CCCOc1ccc(OC)c(F)c1C(=O)c1ccc(C(=O)N[C@@H]2CNC[C@H]2NC(=O)c2ccc3[nH]ncc3c2)cc1  remaining activity (enzyme activity; inhibitor; 10 µM): 49%
CCS(=O)(=O)c1cc2cc(C[C@@](O)(CC(C)(C)c3ccc(F)cc3C(N)=O)C(F)(F)F)[nH]c2cn1  remaining binding (cell-free assay; competition with immobilised ligand; 1 µM): 100%
Cc1sc(C(=O)NC2COC2)cc1-n1cc(NC(=O)Nc2c(F)cccc2Cl)cn1  remaining activity (enzyme activity; inhibitor; 10 µM): 93.6%
Cc1nc(C2CCN(C(=O)c3ccc(OC(F)(F)F)cc3N)CC2)c2ncc(N3CCN(C)CC3)cc2n1  remaining binding (cell-free assay; competition with immobilised ligand; 1 µM): 100%
O=C(Nc1cnn(-c2csc(C(=O)NC3COC3)c2)c1)Nc1c(F)cccc1Cl  remaining activity (enzyme activity; inhibitor; 5 µM): 99.8%
CCCS(=O)(=O)Nc1ccc(F)c(C(=O)c2c[nH]c3ncc(-c4ccc(Cl)cc4)cc23)c1F  inhibition (enzyme activity; inhibitor; 1 µM): < 10%
Cc1ccc(Nc2nccc(N(C)c3ccc4c(C)n(C)nc4c3)n2)cc1S(N)(=O)=O  inhibition (enzyme activity; inhibitor; 0.3 µM): 4%
CN(C)C(=O)Cn1cc(-c2nc([C@@](C)(c3ccc(-c4cnc(N)nc4)cc3)C3CC3)no2)cn1  remaining binding (cell-free assay; competition with immobilised ligand; 1 µM): 92%
CNC(=O)c1cc(Oc2ccc(NC(=O)Nc3ccc(Cl)c(C(F)(F)F)c3)cc2)ccn1  inhibition (enzyme activity; inhibitor; 10 µM): 6%
CN(C)C1CCN(CC#Cc2nn(C3CCCC3)c3nc(NCc4ccccc4)ncc23)C1 (stereo not drawn)  inhibition (enzyme activity; inhibitor; FRET; 10 µM): 0%
Cn1cc(Cl)c2c(Oc3c(F)cc(Nc4cc(Cl)nc(N)n4)cc3F)ccnc21  remaining binding (cell-free assay; competition with immobilised ligand; 0.1 µM): 100%
COc1cc(Nc2c(C#N)cnc3cc(OCCCN4CCN(C)CC4)c(OC)cc23)c(Cl)cc1Cl  remaining signal (cell-free assay; 0.5 µM): 94.7%
CC(C)(C)c1nc(-c2cccc(NS(=O)(=O)c3c(F)cccc3F)c2F)c(-c2ccnc(N)n2)s1  remaining activity (enzyme activity; inhibitor; radiometric; 1 µM): 69%
Nc1nc(Nc2ccccc2)sc1C(=O)c1c(F)cccc1F  remaining activity (enzyme activity; inhibitor; 10 µM): 99%
O=C1Nc2ccc(Cl)cc2C1=Cc1cc(Cl)c(O)c(Cl)c1  remaining signal (cell-free assay; 0.5 µM): 100%
C[C@H](c1ccnc(Nc2nc3ccc(-c4cc(N(C)C)ncn4)cc3[nH]2)c1)N1CCN(C(=O)CC(F)(F)F)CC1  remaining binding (cell-free assay; competition with immobilised ligand; 0.1 µM): 100%
CCN(CC)CCNC(=O)c1c(C)[nH]c(/C=C2\C(=O)Nc3ccc(F)cc32)c1C  inhibition (enzyme activity; inhibitor; 0.3 µM): 7%
